Experimental data taken from ChEMBL document CHEMBL1126822, “7 alpha-Methyl- and 11 beta-ethoxy-substitution of [125I]-16 alpha-iodoestradiol: effect on estrogen receptor-mediated target tissue uptake” (J Med Chem, 1993).

Tests used:
Rattus norvegicus [1] = assay: Tissue uptake (muscle) of [125I]- after administration of [125I]-labeled compound to immature female rats (n=3) in the presence of 60 microg coinjected estradiol after 1 hour; format: ADME, organism-based; conditions: in vivo
Method in brief: (§1)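 Immature female Fischer rats, 24 days old, 55-60 g, unanesthetized in retention cages, given HPLC-purified 125I-labeled steroid (3 μCi, 111 kBq) via lateral tail vein in 200 μL of 9% ethanol-saline with 1% Tween-80. The blocking group was coinjected with 60 μg unlabeled estradiol and sampled at 1 h. Animals were killed under ether at 0.5-24 h. Tissues were KCl-washed, blotted, weighed and gamma-counted. Results are % ID/g, with variation as small-sample-corrected %CV.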

Rattus norvegicus [2] = assay: Tissue uptake (muscle) of [125I]- after administration of [125I]-labeled compound to immature female rats (n=4) in the absence of 60 microg coinjected estradiol after 2 hours; format: ADME, organism-based; conditions: in vivo; method in brief: as §1
Rattus norvegicus [3] = assay: Tissue uptake (muscle) of [125I]- after administration of [125I]-labeled compound to immature female rats (n=4) in the absence of 60 microg coinjected estradiol after 5 hours; format: ADME, organism-based; conditions: in vivo; method in brief: as §1
Rattus norvegicus [4] = assay: Tissue uptake (muscle) of [125I]- after administration of [125I]-labeled compound to immature female rats (n=5) in the absence of 60 microg coinjected estradiol after 1 hour; format: ADME, organism-based; conditions: in vivo; method in brief: as §1
Rattus norvegicus [5] = assay: Tissue uptake (fat) of [125I]- after administration of [125I]-labeled compound to immature female rats (n=3) in the absence of 60 microg coinjected estradiol after 24 hours; format: ADME, organism-based; conditions: in vivo; method in brief: as §1
Rattus norvegicus [6] = assay: Tissue uptake (fat) of [125I]- after administration of [125I]-labeled compound to immature female rats (n=3) in the presence of 60 microg coinjected estradiol after 1 hour; format: ADME, organism-based; conditions: in vivo; method in brief: as §1
Rattus norvegicus [7] = assay: Tissue uptake (fat) of [125I]- after administration of [125I]-labeled compound to immature female rats (n=4) in the absence of 60 microg coinjected estradiol after 5 hours; format: ADME, organism-based; conditions: in vivo; method in brief: as §1
Rattus norvegicus [8] = assay: Tissue uptake (kidneys) of [125I]- after administration of [125I]-labeled compound to immature female rats (n=3) in the absence of 60 microg coinjected estradiol after 24 hours; format: ADME, organism-based, Kidney; conditions: in vivo; method in brief: as §1
Rattus norvegicus [9] = assay: Tissue uptake (kidneys) of [125I]- after administration of [125I]-labeled compound to immature female rats (n=3) in the presence of 60 microg coinjected estradiol after 1 hour; format: ADME, organism-based, Kidney; conditions: in vivo; method in brief: as §1
Rattus norvegicus [10] = assay: Tissue uptake (kidneys) of [125I]- after administration of [125I]-labeled compound to immature female rats (n=5) in the absence of 60 microg coinjected estradiol after 1 hour; format: ADME, organism-based, Kidney; conditions: in vivo; method in brief: as §1
Rattus norvegicus [11] = assay: Tissue uptake (liver) of [125I]- after administration of [125I]-labeled compound to immature female rats (n=3) in the absence of 60 microg coinjected estradiol after 0.5 hours; format: ADME, organism-based; conditions: in vivo; method in brief: as §1
Rattus norvegicus [12] = assay: Tissue uptake (liver) of [125I]- after administration of [125I]-labeled compound to immature female rats (n=3) in the presence of 60 microg coinjected estradiol after 1 hour; format: ADME, organism-based; conditions: in vivo; method in brief: as §1
Rattus norvegicus [13] = assay: Tissue uptake (liver) of [125I]- after administration of [125I]-labeled compound to immature female rats (n=4) in the absence of 60 microg coinjected estradiol after 2 hours; format: ADME, organism-based; conditions: in vivo; method in brief: as §1
Rattus norvegicus [14] = assay: Tissue uptake (lungs) of [125I]- after administration of [125I]-labeled compound to immature female rats (n=3) in the absence of 60 microg coinjected estradiol after 0.5 hours; format: ADME, organism-based; conditions: in vivo; method in brief: as §1
Rattus norvegicus [15] = assay: Tissue uptake (lungs) of [125I]- after administration of [125I]-labeled compound to immature female rats (n=3) in the presence of 60 microg coinjected estradiol after 1 hour; format: ADME, organism-based; conditions: in vivo; method in brief: as §1
Rattus norvegicus [16] = assay: Tissue uptake (lungs) of [125I]- after administration of [125I]-labeled compound to immature female rats (n=4) in the absence of 60 microg coinjected estradiol after 2 hours; format: ADME, organism-based; conditions: in vivo; method in brief: as §1
Rattus norvegicus [17] = assay: Tissue uptake (lungs) of [125I]- after administration of [125I]-labeled compound to immature female rats (n=4) in the absence of 60 microg coinjected estradiol after 5 hours; format: ADME, organism-based; conditions: in vivo; method in brief: as §1
Rattus norvegicus [18] = assay: Tissue uptake (spleen) of [125I]- after administration of [125I]-labeled compound to immature female rats (n=3) in the absence of 60 microg coinjected estradiol after 0.5 hours; format: ADME, organism-based; conditions: in vivo
Method in brief: (§2)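 Immature female Fischer rats, 24 days old, 55-60 g, unanesthetized in retention cages, got HPLC-purified n.c.a. 125I-labeled steroid (3 μCi, 111 kBq) by lateral tail vein. Dose was given in 200 μL saline with 9% ethanol and 1% Tween-80. Deep ether anesthesia, axillary artery cut; tissues KCl-washed, blotted, weighed, gamma-counted as % ID/g; variation as small-sample-corrected %CV.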

Rattus norvegicus [19] = assay: Tissue uptake (spleen) of [125I]- after administration of [125I]-labeled compound to immature female rats (n=4) in the absence of 60 microg coinjected estradiol after 5 hours; format: ADME, organism-based; conditions: in vivo; method in brief: as §2
Rattus norvegicus [20] = assay: Tissue uptake (spleen) of [125I]- after administration of [125I]-labeled compound to immature female rats (n=5) in the absence of 60 microg coinjected estradiol after 1 hour; format: ADME, organism-based; conditions: in vivo; method in brief: as §2
Rattus norvegicus [21] = assay: Tissue uptake (uterus) of [125I]- after administration of [125I]-labeled compound to immature female rats (n=5) in the absence of 60 microg coinjected estradiol after 1 hour; format: ADME, organism-based; conditions: in vivo; method in brief: as §2
Rattus norvegicus [22] = assay: Tissue uptake (blood) of [125I]- after administration of [125I]-labeled compound to immature female rats (n=5) in the absence of 60 microg coinjected estradiol after 1 hour; format: ADME, organism-based; conditions: in vivo; method in brief: as §1
Rattus norvegicus [23] = assay: Tissue uptake (thyroid) of [125I]- after administration of [125I]-labeled compound to immature female rats (n=3) in the presence of 60 microg coinjected estradiol after 1 hour; format: ADME, organism-based, Thyroid gland; conditions: in vivo; method in brief: as §2
Rattus norvegicus [24] = assay: Tissue uptake (thyroid) of [125I]- after administration of [125I]-labeled compound to immature female rats (n=4) in the absence of 60 microg coinjected estradiol after 5 hours; format: ADME, organism-based, Thyroid gland; conditions: in vivo; method in brief: as §2
Rattus norvegicus [25] = assay: Tissue uptake (thyroid) of [125I]- after administration of [125I]-labeled compound to immature female rats (n=5) in the absence of 60 microg coinjected estradiol after 1 hour; format: ADME, organism-based, Thyroid gland; conditions: in vivo; method in brief: as §2
Rattus norvegicus [26] = assay: Tissue uptake (uterus) of [125I]- after administration of [125I]-labeled compound to immature female rats (n=3) in the presence of 60 microg coinjected estradiol after 1 hour; format: ADME, organism-based; conditions: in vivo; method in brief: as §2
Rattus norvegicus [27] = assay: Tissue uptake (uterus) of [125I]- after administration of [125I]-labeled compound to immature female rats (n=4) in the absence of 60 microg coinjected estradiol after 2 hours; format: ADME, organism-based; conditions: in vivo; method in brief: as §2
Rattus norvegicus [28] = assay: Tissue uptake (blood) of [125I]- after administration of [125I]-labeled compound to immature female rats (n=3) in the presence of 60 microg coinjected estradiol after 1 hour; format: ADME, organism-based; conditions: in vivo; method in brief: as §1
[29] = target: Estrogen receptor (Mus musculus) (UniProt O08537+P19785); assay: Binding affinity at murine estrogen receptor by [3H]estradiol displacement.; format: protein assay
Method in brief: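 Competitive binding in murine uterine cytoplasmic extracts, incubated 18 h at 0-4 °C with 20 nM [3H]estradiol, with or without competing steroids from 2 nM to 20 μM. RBA = 100 × ratio of competitor to unlabeled estradiol concentration giving 50% competition of specific [3H]estradiol binding. Mean of three experiments with SD.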

Rattus norvegicus [30] = assay: Tissue uptake (spleen) of [125I]- after administration of [125I]-labeled compound to immature female rats (n=3) in the presence of 60 microg coinjected estradiol after 1 hour; format: ADME, organism-based; conditions: in vivo; method in brief: as §2

Sequence of Estrogen receptor (Mus musculus) (O08537 whole entry, looked up): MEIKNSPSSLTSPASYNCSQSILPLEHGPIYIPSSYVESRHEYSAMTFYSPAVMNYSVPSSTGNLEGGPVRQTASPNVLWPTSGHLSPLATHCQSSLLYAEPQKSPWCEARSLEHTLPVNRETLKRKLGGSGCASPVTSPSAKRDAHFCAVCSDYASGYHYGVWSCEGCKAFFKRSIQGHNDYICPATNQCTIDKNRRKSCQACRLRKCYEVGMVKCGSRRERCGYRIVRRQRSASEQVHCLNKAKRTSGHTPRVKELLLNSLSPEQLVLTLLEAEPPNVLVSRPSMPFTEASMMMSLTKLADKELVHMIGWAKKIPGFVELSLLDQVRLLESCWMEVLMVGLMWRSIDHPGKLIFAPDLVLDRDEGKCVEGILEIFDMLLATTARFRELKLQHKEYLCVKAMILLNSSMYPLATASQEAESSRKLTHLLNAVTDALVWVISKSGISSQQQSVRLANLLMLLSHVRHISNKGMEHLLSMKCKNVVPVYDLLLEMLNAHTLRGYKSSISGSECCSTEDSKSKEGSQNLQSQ
Sequence of Estrogen receptor (Mus musculus) (P19785 whole entry, looked up): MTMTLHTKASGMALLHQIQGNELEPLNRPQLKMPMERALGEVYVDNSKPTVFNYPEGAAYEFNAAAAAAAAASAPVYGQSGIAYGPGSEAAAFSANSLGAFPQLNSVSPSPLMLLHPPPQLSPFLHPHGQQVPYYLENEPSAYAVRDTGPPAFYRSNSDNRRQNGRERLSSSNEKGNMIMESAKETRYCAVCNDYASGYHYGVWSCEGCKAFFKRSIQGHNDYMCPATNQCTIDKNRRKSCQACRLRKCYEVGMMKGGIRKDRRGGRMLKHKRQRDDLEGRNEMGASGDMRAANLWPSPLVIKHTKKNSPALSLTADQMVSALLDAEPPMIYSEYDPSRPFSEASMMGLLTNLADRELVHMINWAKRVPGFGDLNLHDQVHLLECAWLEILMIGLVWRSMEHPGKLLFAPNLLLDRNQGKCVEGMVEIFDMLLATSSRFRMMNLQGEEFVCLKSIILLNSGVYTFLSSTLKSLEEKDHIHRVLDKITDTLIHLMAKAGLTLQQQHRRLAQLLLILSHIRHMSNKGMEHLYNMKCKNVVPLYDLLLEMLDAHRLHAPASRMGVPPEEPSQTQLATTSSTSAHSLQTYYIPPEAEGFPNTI

| Structure (SMILES) | ID/g (Rattus norvegicus [1]) [%] | ID/g (Rattus norvegicus [2]) [%] | ID/g (Rattus norvegicus [3]) [%] | ID/g (Rattus norvegicus [4]) [%] | ID/g (Rattus norvegicus [5]) [%] | ID/g (Rattus norvegicus [6]) [%] | ID/g (Rattus norvegicus [7]) [%] | ID/g (Rattus norvegicus [8]) [%] | ID/g (Rattus norvegicus [9]) [%] | ID/g (Rattus norvegicus [10]) [%] | ID/g (Rattus norvegicus [11]) [%] | ID/g (Rattus norvegicus [12]) [%] | ID/g (Rattus norvegicus [13]) [%] | ID/g (Rattus norvegicus [14]) [%] | ID/g (Rattus norvegicus [15]) [%] | ID/g (Rattus norvegicus [16]) [%] | ID/g (Rattus norvegicus [17]) [%] | ID/g (Rattus norvegicus [18]) [%] | ID/g (Rattus norvegicus [19]) [%] | ID/g (Rattus norvegicus [20]) [%] | further results |
| --- | --- | --- | --- | --- | --- | --- | --- | --- | --- | --- | --- | --- | --- | --- | --- | --- | --- | --- | --- | --- | --- |
| CCO[C@H]1C[C@]2(C)[C@@H](O)[C@H](I)C[C@H]2[C@@H]2CCc3cc(O)ccc3[C@H]21 | 0.72 | 0.52 | 0.35 | 0.69 | 0.15 | 1.63 | 0.52 | 0.24 | 1.61 | 1.83 | 5.91 | 4.5 | 3.24 | 1.72 | 1.18 | 1.01 | 0.76 | 1.44 | 1.28 | 1.49 | ID/g (Rattus norvegicus [21]): 11.67%; ID/g (Rattus norvegicus [22]): 1.01%; ID/g (Rattus norvegicus [23]): 156.51%; ID/g (Rattus norvegicus [24]): 703.1%; ID/g (Rattus norvegicus [25]): 110.96%; ID/g (Rattus norvegicus [26]): 0.72%; ID/g (Rattus norvegicus [27]): 13.08%; ID/g (Rattus norvegicus [28]): 1.09%; relative binding affinity (RBA) [29]: 16.5; ID/g (Rattus norvegicus [30]): 1.6% |
| C[C@@H]1Cc2cc(O)ccc2[C@H]2CC[C@]3(C)[C@@H](O)[C@H](I)C[C@H]3[C@H]12 | 0.27 | 0.15 | 0.06 | 0.32 | 0.03 | 1.64 | 0.38 | 0.3 | 0.51 | 0.83 | 1.94 | 1.09 | 1.09 | 0.82 | 0.43 | 0.32 | 0.19 | 0.57 | 0.22 | 0.43 | ID/g (Rattus norvegicus [21]): 5.25%; ID/g (Rattus norvegicus [22]): 0.38%; ID/g (Rattus norvegicus [23]): 43.5%; ID/g (Rattus norvegicus [24]): 320.54%; ID/g (Rattus norvegicus [25]): 45.15%; ID/g (Rattus norvegicus [26]): 0.34%; ID/g (Rattus norvegicus [27]): 6.35%; ID/g (Rattus norvegicus [28]): 0.33%; relative binding affinity (RBA) [29]: 55.2; ID/g (Rattus norvegicus [30]): 0.43% |
